Screens: PubChem, several laboratories
ROMK primary: human ROMK K+ channel modulation, primary screen; P48048; B-score at 10 µM; 130,000 tested, 2% active; Tet-inducible ROMK, thallium flux fluorescence; actives lie on both sides;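 active means signal ratio slope over the read window, or its plate-corrected B-score, at least 3 SD from the plate mean, either direction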;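 further: B-score of the F/F0 ratio slope over 7 to 12 s after thallium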
Target sequence (P48048 whole entry, looked up): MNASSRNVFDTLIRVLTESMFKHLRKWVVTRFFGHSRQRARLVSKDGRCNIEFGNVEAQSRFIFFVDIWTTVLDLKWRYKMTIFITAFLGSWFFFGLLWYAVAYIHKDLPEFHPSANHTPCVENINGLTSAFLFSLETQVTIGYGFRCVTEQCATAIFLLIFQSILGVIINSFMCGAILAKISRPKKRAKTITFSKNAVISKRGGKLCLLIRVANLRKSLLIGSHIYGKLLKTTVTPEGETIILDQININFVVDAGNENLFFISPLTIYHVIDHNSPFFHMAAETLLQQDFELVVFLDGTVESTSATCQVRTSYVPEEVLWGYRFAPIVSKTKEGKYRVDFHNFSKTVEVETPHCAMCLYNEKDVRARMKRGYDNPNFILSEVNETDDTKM
KCC2 mod: modulators of human KCC2 chloride dependent transport | Q9H2X9 | KCC2 cells, thallium flux FluoZin-2 fluorescence | B-score of Tl+ flux slope (higher = more flux/activation; lower = inhibition) at 10 µM | 190,000 tested, 2.2% active;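 active means thallium flux slope and its plate-corrected score both differing from the plate sample mean at a set confidence after two filtering rounds, in either direction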;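 further: slope of fluorescence scaled to starting intensity during 10 to 20 s after thallium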
L major viab: Leishmania major promastigote growth inhibition | 200,000 tested, 9% active | Leishmania major promastigotes, resazurin fluorescence viability | AID 1063 | inhibition, % at 10 µM; in the data active means inhibition above about 50%;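 further: promastigotes grown with compound for 44 hours at 28 °C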
Diaph act CS: diaphorase activation or chemical reduction counter-screen. activation factor at 20 µM. Diaphorase/resazurin coupled assay, resorufin fluorescence, 16 min; stronger effect = higher value; 1 = vehicle wells, 0 = NADH-free wells. 190,000 tested, 0.005% active. AID 1229;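 active means diaphorase activity raised at least twofold by the compound at 20 µM; inactive means activation factor below 2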
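Test system: Clostridium kluyveri diaphorase, purified enzyme. Buffer or medium: 50 mM HEPES pH 7.4 buffer plus MgCl2 and Tween 20. Also added: 0.114 mM NADH and 0.1 mM resazurin, final amounts. Dosing: compound 20 µM once, DMSO 1%. Schedule: 16 min enzyme reaction, ambient temperature. Detection: fluorescence of resorufin, 544 nm excitation, 590 nm emission.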
Diaph inh CS: diaphorase inhibition or chemical oxidation counter-screen; diaphorase resazurin-to-resorufin fluorescence, NADH, 16 min; bacterial (C. kluyveri) enzyme, not human; inhibition, % at 20 µM; 190,000 tested, 0.69% active;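 active means primary screen inhibition at 20 µM above a set limit, cut at about 50% in these data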;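 further: plate controls were DMSO with full reaction for no effect and wells lacking NADH for full effect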
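controls = No-NADH positive control and DMSO neutral control | system = Clostridium kluyveri diaphorase enzyme | timing = reaction incubation of 16 min at room temperature | signal = resorufin fluorescence 544/590 nm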
WT yeast gro inh: growth inhibition of WT yeast, mitochondrial fusion screen; mitochondrial fusion phenotypic screen, WT strain; inhibition, % at 10 µM; 190,000 tested, 2.1% active; in the data active means inhibition above about 58%; tested in S. cerevisiae
L major 1uM: blocks Leishmania major promastigote growth at 1 uM, repeat screen; inhibition, % at 1 µM; AID 1258; 1,100 tested, 13% active; L. major promastigote growth, resazurin fluorescence, 48 h; shares compounds with L major viab;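 active means inhibition above about 50% in both repeat tests, limit read from the data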
* hit, by the source's call; / = no result shown. The list is not random: actives were taken first. Their share in the collection is about 12%.

SMILES	ROMK primary	KCC2 mod	L major viab	Diaph act CS	Diaph inh CS	WT yeast gro inh	L major 1uM
CCOC(=O)C(O)(c1ccc(NC(=S)NC(=O)c2ccc(Cl)cc2Cl)cc1)C(F)(F)F (stereo unspecified)	1.27	0.535	66.9*	0.7	28.3	32.9	/
CC(C)C[C@H]1C(=O)N2CCCC2[C@]2(O)O[C@](NC(=O)[C@@H]3C=C4c5cccc6[nH]cc(c56)CC4N(C)C3)(C(C)C)C(=O)N12 (stereo partly specified)	/	-0.639	58.5*	0.8	23.7	3.6	1.1
CC1=CC(=C2C(=O)NC(=S)NC2=O)C=C(C(F)(F)F)N1C	1.97	0.615	8.1	0.9	11.5	6.8	/
C=CCn1c(O)c(C(CC)=NCc2ccco2)c(=O)[nH]c1=O	/	-0.785	/	/	/	/	/
CCn1nc(/C=C/c2ccccc2)nc2c(=O)n(C)c(=O)nc1-2	/	0.852	100.5*	1.5	-50.0	90.0*	81.4*
CN1CCN(c2cn[nH]c(=O)c2Cl)CC1	-0.217	-0.0197	-0.5	0.8	15.1	-6.3	/
CCCN1CC(C)C(OC(C)=O)(c2ccccc2)CC1C (stereo unspecified)	/	/	11.2	1.1	-8.0	10.5	/
Cc1ccc(NC(=O)CN2C(=O)CN=C(c3ccccc3)c3cc(Cl)ccc32)cc1	/	-0.964	61.1*	0.7	27.2	41.0	4.3
O=Cc1cn(CCCOc2ccccc2)c2ccccc12	-0.79	-0.156	65.8*	0.8	21.6	3.0	/
CCC(=O)OC1(c2ccccc2)C(C)CN(C)CC1C (stereo unspecified)	0.0857	1.46	-2.0	0.9	9.4	-3.1	/
CCOCCN1CCN(c2nnc3n2-c2ccc(Cl)cc2C(c2ccccc2Cl)=NC3)CC1	1.41	-1.11	99.1*	1	2.7	-12.8	51.3*
CCn1c(O)c(/C=N/N2CCOCC2)c(=O)n(CC)c1=S	/	-0.0834	-5.4	0.9	9.3	14.5	/
Cc1ccccc1OCCCn1cc(C(=O)C(=O)N2CCOCC2)c2ccccc21	-0.203	-1.39	40.7	0.9	8.8	-15.7	/
O=C(CN1CCN(c2ccccc2F)CC1)Nc1cccnc1Cl	0.221	-1.27	5.6	0.9	6.4	-20.3	/
O=P(Nc1ccccc1)(Nc1ccccc1)Oc1ccc(Cl)cc1	2.03	-0.942	71.3*	0.8	20.2	2.0	-5.2
CCOc1cccc(CNC2CN3CCC2CC3)c1 (stereo unspecified)	/	/	98.6*	0.9	6.2	9.2	-19.4
CCOc1ccc(-n2c(O)c(C=NCCCn3ccnc3)c(=O)[nH]c2=O)cc1	/	/	-3.6	0.9	9.0	14.5	/
COC(=O)C(O)(c1ccc(NC(=S)NC(=O)c2ccc(Cl)cc2Cl)c(C)c1)C(F)(F)F (stereo unspecified)	-0.752	3	6.1	0.7	30.5	75.2*	/
O=C(NCCCN1CCOCC1)C(Cl)(Cl)Cl	0.0552	-0.21	52.6*	0.9	9.2	-4.7	/
Cn1cccc1/C=C1\C(=O)NC(=O)N(CCC2=CCCCC2)C1=O	/	-0.601	-2.8	0.9	14.2	-3.8	/
CC[n+]1c(/C=C/N(C)c2ccccc2)sc2ccc(Cl)cc21	/	-1.66	100.5*	0.9	7.0	-2.1	99.9*
Cc1cc(=O)[nH]c(CCl)n1	-0.911	0.655	0.5	1.1	-6.4	4.4	/
O=C(NCC(c1cccnc1)N1CCN(c2ccc(F)cc2)CC1)Oc1ccccc1 (stereo unspecified)	/	0.922	92.6*	1	2.6	0.7	78.5*
CCCC/C(=N/O)c1c(C)[nH]c2ccccc12	0.654	0	2.0	0.9	9.6	4.7	/
CCCCn1c(O)c(C(C)=NCc2ccco2)c(=O)[nH]c1=O	/	0.00163	/	/	/	/	/
SMILES	ROMK primary	KCC2 mod	L major viab	Diaph act CS	Diaph inh CS	WT yeast gro inh	L major 1uM
CC1=C(/C=C/c2ccccc2)CCN(C)C1	-1.16	0.169	98.6*	1	3.9	7.0	/
O=C1NC(=O)N(CCC2=CCCCC2)C(=O)/C1=C\c1cccs1	0.474	0.0579	55.0*	0.9	11.0	-16.5	/
COCCOC(=O)C1=C(N)Oc2c(c(=O)oc3ccccc23)[C@@]12C(=O)Nc1ccccc12	0.294	/	/	0.9	11.4	11.8	/
CC(C(=O)c1ccccc1)N1C(=O)c2ccccc2C1=O (stereo unspecified)	-0.276	0.84	75.4*	1	3.7	-21.8	/
CN(C)CC#CCOCCOCCC#N	/	0.341	-2.1	0.9	5.3	-6.0	/
CC(C)[C@H]1C(=O)O[C@H](C(C)C)C(=O)N(C)[C@@H](C(C)C)C(=O)O[C@H](C(C)C)C(=O)N(C)[C@@H](C(C)C)C(=O)O[C@H](C(C)C)C(=O)N1C	/	-1.44	100.4*	0.8	22.3	79.7	-7.3
O=C(C[N+]12CCC(CC1)C(C(O)(c1ccccc1)c1ccccc1)C2)c1ccc(Br)cc1 (stereo unspecified)	/	0.714	/	/	/	/	/
COCCCN1CCN(c2nnc3n2-c2sc(Br)cc2C(c2ccccc2Cl)=NC3)CC1	/	0.0075	97.2*	0.9	7.6	7.6	79.4*
CC(C)[C@@]1(NC(=O)[C@@H]2C[C@@H]3c4cccc5[nH]cc(c45)C[C@H]3N(C)C2)O[C@@]2(O)[C@@H]3CCCN3C(=O)[C@H](Cc3ccccc3)N2C1=O	/	-0.453	64.6*	0.9	9.8	-12.7	-2.1
C=CCn1c(=O)c(C=Nc2c(OC)cccc2[N+](=O)[O-])c(O)n(CCCC)c1=O	-0.786	-1.62	-7.0	0.7	25.5	-1.2	/
CC(C)OP(=O)(O)NC(=O)c1ccccc1	0.603	0.0919	-1.5	1.1	-10.4	-16.9	/
Cc1nnc2n1-c1ccc(Br)cc1C(c1ccccc1Cl)=NC2	/	1.45	32.2	1	3.3	22.0	/
COc1cccc(-n2c(/C=C/c3ccc(O)c(O)c3)nc3ccccc3c2=O)c1	-1.34	-1.07	21.4	0.3	69.1*	-7.5	/
O=C1C2CCCN2C(c2cccnc2)N1c1ccc(Cl)c(Cl)c1 (stereo unspecified)	-0.0612	/	95.5*	0.8	17.8	5.3	7.8
CCOC(=O)C1=C(N)OC2=C(C(=O)CCC2)C12C(=O)Nc1ccccc12 (stereo unspecified)	/	-0.0517	2.4	0.9	6.9	-2.8	/
CC1(C)C(=O)C=C[C@]2(C)[C@H]3CC[C@@]4(C)[C@H](c5ccoc5)OC(=O)[C@H]5O[C@]54[C@]3(C)[C@H](O)C[C@@H]12	1.45	0.132	100.2*	0.8	20.1	40.9	87.7*
Cn1cccc1CNCCc1ccccc1F	-0.0474	0.217	97.7*	1	1.5	3.7	-17.0
NP(=O)(OCC(F)(F)F)Oc1cccc2ccccc12 (stereo unspecified)	-1.03	0.0953	6.8	0.9	9.2	8.6	/
CN1CCN2c3ccccc3CC3(C(=O)N(C)C(=O)N(C)C3=O)C2C1 (stereo unspecified)	/	1.4	/	/	/	/	/
